From ChEMBL document CHEMBL3272109, “3-Substituted pyrazole derivatives as inhibitors and inactivators of liver alcohol dehydrogenase” (J Med Chem, 1979)
Calls of active or inactive are those of the source. The calls are words filed in the database; no cut-off is given here.

Assays:
Alcohol dehydrogenase = Alcohol dehydrogenase (Equus caballus, UniProt P00327+P00328); experiment: Inhibition of horse liver alcohol dehydrogenase using ethanol as substrate assessed as dissociation constant by spectrophotometric titration in presence of 1 mM NAD+
In short: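 Difference titration at 300 nm, 0.1 M sodium phosphate pH 7.0, 25 °C, 1 mM NAD⁺, in a double-sector cuvette (0.438-mm path) against a separated-sector reference. Either 19–27 μM enzyme was titrated with pyrazole, or 100 μM pyrazole was titrated with enzyme. Kd from a Scatchard least-squares fit; SD of three determinations.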

[1] = biological target: T1, Alcohol dehydrogenase (Equus caballus) (UniProt P00327+P00328); experiment: Reversible inhibition of horse liver alcohol dehydrogenase using ethanol as substrate by stopped-flow method in presence of 1 mM NAD+
[2] = biological target: T1, Alcohol dehydrogenase (Equus caballus); experiment: Competitive inhibition of horse liver alcohol dehydrogenase using ethanol as substrate by spectrophotometric titration in presence of 1 mM NAD+
In short: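 Purified horse liver EE isoenzyme, dialysed and gel-filtered free of ethanol; 10 nM enzyme. Ethanol varied at 0.4–2 mM with NAD⁺ fixed at 1 mM, in 33 mM sodium phosphate pH 7, 25 °C. Rates recorded spectrophotometrically. Constants come from fitting to the competitive inhibition equation; errors are standard errors of the fit.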

[3] = biological target: T1, Alcohol dehydrogenase (Equus caballus); experiment: Inactivation of horse liver alcohol dehydrogenase using ethanol as substrate at 10 mM up to 5 mins by spectrophotometric titration
In short: (§1)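 Enzyme (1 mg/mL) incubated with reagent under 5 min in 0.1 M Na₂P₂O₇ adjusted to pH 8.0 with H₃PO₄, 25 °C, with NAD⁺ where stated. Then 10 μL of reaction mixture diluted into 1 mL standard assay mixture, and the initial velocity of NADH production measured. Activity is given relative to the original.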

[4] = biological target: T1, Alcohol dehydrogenase (Equus caballus); experiment: Inactivation of horse liver alcohol dehydrogenase using ethanol as substrate at 200 mM up to 5 mins by spectrophotometric titration; in short: as §1
[5] = biological target: T1, Alcohol dehydrogenase (Equus caballus); experiment: Inactivation of horse liver alcohol dehydrogenase using ethanol as substrate at 10 to 200 mM up to 5 mins by spectrophotometric titration in presence of 1 mM NAD+; in short: as §1
[6] = biological target: T1, Alcohol dehydrogenase (Equus caballus); experiment: Reversible inhibition of horse liver alcohol dehydrogenase using ethanol as substrate assessed as increase in enzyme activity at 1 mM measured after 40 mins of 100-fold dilution by stopped-flow method in presence of NAD+; set-up: scale not given: the % may be the effect or the level left
In short: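 0.94 μN enzyme was preincubated with 1 mM NAD⁺ and 1 mM pyrazole, then diluted 100-fold into assay mix (0.55 M ethanol, 1.75 mM NAD⁺, pH 9, 25 °C). NAD⁺ reduction followed at 340 nm for 40 min. Rates were taken as tangents at various times and expressed versus the original activity; an apparent first-order dissociation rate constant was derived.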

[7] = biological target: T1, Alcohol dehydrogenase (Equus caballus); experiment: Reversible inhibition of horse liver alcohol dehydrogenase using ethanol as substrate assessed as reduction in enzyme activity at 0.1 mM compound in diluted assay mixture measured after 20 to 40 mins by stopped-flow method in presence of NAD+
[8] = biological target: T1, Alcohol dehydrogenase (Equus caballus); experiment: Reversible inhibition of horse liver alcohol dehydrogenase using ethanol as substrate at 1 mM measured after 100-fold dilution in presence of NAD+; set-up: scale not given: the % may be the effect or the level left
[9] = biological target: T1, Alcohol dehydrogenase (Equus caballus); experiment: Reversible inhibition of horse liver alcohol dehydrogenase using ethanol as substrate assessed as remaining enzyme activity at 1 mM by stopped-flow method in presence of 1 mM NAD+

Structure (SMILES)	Kd (Alcohol dehydrogenase)	inhibition [2]	further results
c1cn[nH]c1 [PYRAZOLE]	0.2 µM		Activity [1]: 3 ×10⁵ /M/s
CC(=O)c1cc[nH]n1	5100 µM	Active	
OCCCc1cc[nH]n1	60 µM	Active	
OCCCc1cn[nH]c1	0.56 µM		
O=C(O)c1cc[nH]n1	6500 µM	Active	
OCCc1cc[nH]n1	170 µM	Active	
Cc1cc[nH]n1	125 µM	Active	
ClCc1cc[nH]n1		Active	Activity [3]: 36%; Activity [4]: 98%; Activity [5]: inactive
OCc1cn[nH]c1	3.6 µM		
Cc1cn[nH]c1 [FOMEPIZOLE]	0.013 µM		
ClCCCc1cc[nH]n1	40 µM	Active	Activity [6]: ≥ 48%; inhibition [7]: 52%; Activity [8]: 10%; Activity [9]: 67%
ClCc1cn[nH]c1	2.7 µM		
OCCc1cn[nH]c1	0.77 µM		
ClCCCc1cn[nH]c1	0.02 µM		
OCc1cc[nH]n1	150 µM	Active	
ClCCc1cc[nH]n1	200 µM	Active	Activity [6]: ≥ 48%; Activity [8]: 10%; Activity [9]: 67%
